# Source: ChEMBL document CHEMBL5233202, “Metabolically stable apelin-analogues, incorporating cyclohexylalanine and homoarginine, as potent apelin receptor activators” (RSC Med Chem, 2021)
# Non-standard residues stand in square brackets, D forms with d. Residues, ends and D or L forms follow the SMILES beside them. Phe(4-Br) = N[C@@H](Cc1ccc(Br)cc1)C(=O)O; NMeCha = CN[C@@H](CC1CCCCC1)C(=O)O; hArg = N=C(N)NCCCC[C@H](N)C(=O)O; Nle = CCCC[C@H](N)C(=O)O; Aib = CC(C)(N)C(=O)O
# Legend:
# Neprilysin [1] = molecular target: T1, Neprilysin (Homo sapiens, UniProt P08473); test: Proteolytic stability assessed as recombinant human NEP-mediated compound degradation by measuring half life incubated for 24 hrs by LC-MS analysis; type: ADME; conditions: 24 h
# [2] = Stability in human plasma assessed as half life at 1 mM measured for 24 hrs by LC-MS analysis; type: ADME, cell-free
# Procedure, shortened: (§1)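 Plasma (20 μL, human or murine) prewarmed to 37 °C, then 5 μL of 1 mM peptide added and incubated at 37 °C. Samples quenched at 1, 3, 6 and 24 h with 6 M GuHCl/80% ACN and Dans-YVG internal standard, centrifuged, solid-phase extracted and analyzed by LC-MS. Peptide/standard peak-area ratio normalized to 0 h; triplicates.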
# [3] = Protein binding in pooled human plasma at 100 uM incubated for 3 hrs by equilibrium dialysis method; type: ADME, cell-free; conditions: read-out: PPB (converted)
# Procedure, shortened: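 Equilibrium dialysis. DMSO stock (1 mM) diluted to 100 μM final in 55% pooled human plasma stabilized with EDTA and MLN-4760, dialyzed against PBS pH 7.4 at 37 °C, 120 rpm, 3 h. Retentate diluted with PBS and dialysate with plasma, then quenched with 10% TFA/acetonitrile. Dans-YVG internal standard added, centrifuged, LC-MS.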
# Apelin receptor [4] = molecular target: T2, Apelin receptor (Homo sapiens, UniProt P35414); test: Activation of recombinant human APJ receptor expressed in rat Chem-5 cells assessed as increase in Ca2+ mobilization by FLIPR Calcium 6-QF fluorescent dye based assay; type: cell-based
# T2 sequence (P35414 whole entry): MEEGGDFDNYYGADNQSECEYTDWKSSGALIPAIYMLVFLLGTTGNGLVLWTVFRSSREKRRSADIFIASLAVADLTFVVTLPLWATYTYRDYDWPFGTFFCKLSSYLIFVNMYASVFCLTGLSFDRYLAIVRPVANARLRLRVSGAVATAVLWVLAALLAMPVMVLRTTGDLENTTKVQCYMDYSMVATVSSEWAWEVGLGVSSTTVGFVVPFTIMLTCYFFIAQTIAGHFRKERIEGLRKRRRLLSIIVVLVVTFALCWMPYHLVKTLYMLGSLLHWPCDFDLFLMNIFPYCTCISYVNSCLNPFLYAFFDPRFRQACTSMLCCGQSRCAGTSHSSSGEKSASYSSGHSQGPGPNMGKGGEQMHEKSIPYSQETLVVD
# Procedure, shortened: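 Frozen Chem-5 cells stably expressing human APJ, thawed per supplier protocol, loaded 1 h with Calcium 6-QF dye in HBSS/20 mM HEPES/0.2% DMSO/2.5 mM probenecid, pH 7.6. Cells washed three times and rested 10 min, then read on FLIPR. Agonist response taken as maximum fluorescence change over baseline. pEC50 from four-parameter logistic fit; triplicates.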
# Mus musculus [5] = test: Hypotensive effect in anesthetized wild type mouse assessed as change in mean arterial blood pressure at 1.4 uM/Kg, iv administered via right jugular vein measured for 60 mins; type: functional; conditions: 1 h
# Procedure, shortened: (§2)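 Anesthetized mice received peptide at 1.4 μM kg−1 body weight, or equal-volume saline, by injection into the right jugular vein (n = 3). HR, MABP, SBP and DBP were recorded from blood pressure traces and reported as mean ± S.E.M.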
# Mus musculus [6] = test: Hypotensive effect in anesthetized wild type mouse assessed as total time duration of hypotensive effect at 1.4 uM/Kg, iv administered via right jugular vein measured for 60 mins; type: functional; conditions: 1 h; procedure, shortened: as §2
# Neprilysin [7] = molecular target: T1, Neprilysin; test: Proteolytic stability assessed as recombinant human NEP-mediated compound degradation incubated for 24 hrs by LC-MS analysis; type: ADME
# Procedure, shortened: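 Recombinant human NEP diluted to 2 ng μL−1 in NEP-B buffer and preincubated 10 min at 37 °C. Peptide (1 mM aqueous solution) added and incubated at 37 °C. Aliquots taken at 0, 2, 10, 20 and 48 h, quenched and quantified by LC-MS; triplicate per time point.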
# [8] = Stability in mouse plasma assessed as half life at 1 mM measured for 24 hrs by LC-MS analysis; type: ADME, cell-free; procedure, shortened: as §1
# Apelin receptor [9] = molecular target: T3, Apelin receptor (Rattus norvegicus, UniProt Q9JHG3); test: Displacement of [125I]-pyr-1-apelin-13 from EGFP tagged rat apelin receptor expressed in CHO cell membrane incubated for 3 hrs by gamma counter analysis; type: cell membranes
# T3 sequence (Q9JHG3 whole entry): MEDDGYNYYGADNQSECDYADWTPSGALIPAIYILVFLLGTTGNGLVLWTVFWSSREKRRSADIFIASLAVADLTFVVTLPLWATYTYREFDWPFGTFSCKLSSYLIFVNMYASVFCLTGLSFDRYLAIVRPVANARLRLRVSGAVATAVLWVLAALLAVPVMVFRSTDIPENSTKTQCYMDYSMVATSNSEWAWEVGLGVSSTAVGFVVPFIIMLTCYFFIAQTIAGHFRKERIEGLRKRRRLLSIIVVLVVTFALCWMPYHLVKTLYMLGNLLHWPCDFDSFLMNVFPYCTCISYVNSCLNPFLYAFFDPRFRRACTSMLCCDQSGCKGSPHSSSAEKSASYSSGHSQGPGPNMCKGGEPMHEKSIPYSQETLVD
# Procedure, shortened: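 Crude membranes (1 μg/assay) from CHO cells stably expressing wild-type rat APJ-EGFP, incubated 3 h at 20 °C with 0.2 nM [125I]-pyr-1-apelin-13 (Lys8 Bolton–Hunter monoiodinated) and competitor at various concentrations. Binding buffer: 50 mM HEPES, 5 mM MgCl2, 1% BSA, pH 7.5. Quenched with cold buffer, GF/C filtered and washed, gamma counted; triplicates.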
# T1 sequence (P08473 whole entry): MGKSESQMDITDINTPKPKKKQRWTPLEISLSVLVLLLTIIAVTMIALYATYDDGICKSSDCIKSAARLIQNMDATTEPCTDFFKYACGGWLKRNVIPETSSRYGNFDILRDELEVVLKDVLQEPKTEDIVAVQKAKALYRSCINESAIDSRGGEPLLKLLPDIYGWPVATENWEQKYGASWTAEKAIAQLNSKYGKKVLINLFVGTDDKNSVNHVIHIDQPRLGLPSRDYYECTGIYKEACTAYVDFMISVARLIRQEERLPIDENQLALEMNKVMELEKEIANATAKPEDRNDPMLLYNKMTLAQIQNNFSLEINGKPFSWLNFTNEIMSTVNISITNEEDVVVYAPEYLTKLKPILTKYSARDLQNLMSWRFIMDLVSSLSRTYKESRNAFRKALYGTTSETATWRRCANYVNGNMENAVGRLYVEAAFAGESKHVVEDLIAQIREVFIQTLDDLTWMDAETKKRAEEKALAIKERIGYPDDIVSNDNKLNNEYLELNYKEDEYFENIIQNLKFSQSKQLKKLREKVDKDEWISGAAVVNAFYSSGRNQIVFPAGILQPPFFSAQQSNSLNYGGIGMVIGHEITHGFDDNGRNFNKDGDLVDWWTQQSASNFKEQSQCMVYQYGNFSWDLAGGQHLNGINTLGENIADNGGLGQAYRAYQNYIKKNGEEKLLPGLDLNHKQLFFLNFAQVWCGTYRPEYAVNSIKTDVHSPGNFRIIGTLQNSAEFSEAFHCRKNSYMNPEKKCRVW
Structure (SMILES),t1/2 (Neprilysin [1]),half-life at 1000 µM [2],"fraction unbound at 3 h, 100 µM [3]",EC50 (Apelin receptor [4]),Activity (Mus musculus [5]),Time (Mus musculus [6]),Stability (Neprilysin [7]),half-life at 1000 µM [8],Ki (Apelin receptor [9])
CCCC[C@H](NC(=O)[C@@H]1CCCN1C(=O)CNC(=O)[C@H](CCCCN)NC(=O)[C@H](Cc1c[nH]cn1)NC(=O)[C@H](CO)NC(=O)[C@H](CC(C)C)NC(=O)[C@H](CCCNC(=N)N)NC(=O)[C@@H]1CCCN1C(=O)[C@H](CCCNC(=N)N)NC(=O)[C@H](CCC(N)=O)NC(=O)[C@H](CCCNC(=N)N)NC(=O)[C@H](CCCNC(=N)N)NC(=O)[C@H](Cc1ccccc1)NC(=O)[C@@H](N)CCCCN)C(=O)NC(C)(C)C(=O)N[C@@H](Cc1ccc(Br)cc1)C(=O)O (H-KFRRQRPRLSHKGP[Nle][Aib][Phe(4-Br)]-OH),657 min,54 min,0.43,4.27 nM,10.24 mmHg,33 min,–,–,–
CCCC[C@H](NC(=O)[C@@H]1CCCN1C(=O)CNC(=O)[C@H](CCCCN)NC(=O)[C@H](Cc1c[nH]cn1)NC(=O)[C@H](CO)NC(=O)[C@H](CC1CCCCC1)N(C)C(=O)[C@H](CCCNC(=N)N)NC(=O)[C@@H]1CCCN1C(=O)[C@H](CCCNC(=N)N)NC(=O)[C@H](CCC(N)=O)NC(=O)[C@H](CCCNC(=N)N)NC(=O)[C@H](CCCNC(=N)N)NC(=O)[C@H](Cc1ccccc1)NC(=O)[C@@H](N)CCCCN)C(=O)NC(C)(C)C(=O)N[C@@H](Cc1ccc(Br)cc1)C(=O)O (H-KFRRQRPR[NMeCha]SHKGP[Nle][Aib][Phe(4-Br)]-OH),–,174 min,0.32,16.2 nM,28.83 mmHg,60 min,Stable,26.4 min,2 nM
CCCC[C@H](NC(=O)[C@@H]1CCCN1C(=O)CNC(=O)[C@H](CCCCN)NC(=O)[C@H](Cc1c[nH]cn1)NC(=O)[C@H](CO)NC(=O)[C@H](CC1CCCCC1)N(C)C(=O)[C@H](CCCCNC(=N)N)NC(=O)[C@@H]1CCCN1C(=O)[C@H](CCCNC(=N)N)NC(=O)[C@H](CCC(N)=O)NC(=O)[C@H](CCCNC(=N)N)NC(=O)[C@H](CCCNC(=N)N)NC(=O)[C@H](Cc1ccccc1)NC(=O)[C@@H](N)CCCCN)C(=O)NC(C)(C)C(=O)N[C@@H](Cc1ccc(Br)cc1)C(=O)O (H-KFRRQRP[hArg][NMeCha]SHKGP[Nle][Aib][Phe(4-Br)]-OH),–,205 min,0.31,72.4 nM,47.57 mmHg,60 min,Stable,21.6 min,0.646 nM
